# Reference: ChEMBL document CHEMBL1641445, “Synthesis, antiprotozoal, antimicrobial, β-hematin inhibition, cytotoxicity and methemoglobin (MetHb) formation activities of bis(8-aminoquinolines)” (Bioorg Med Chem, 2011)
# The source made the active and inactive calls. The calls are words filed in the database; no cut-off is given here.
# Key:
# [1] = test system: Vero; assay: Cytotoxicity against african green monkey Vero cells up to 10 ug/ml by neutral red assay; format: cell-based; conditions: chlorocebus sabaeus
# Outline: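 Vero (monkey kidney) cells were exposed up to a highest concentration of 10 µg/mL. Viability was read by neutral red uptake.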
# [2] = Inhibition of beta-hematin formation; format: functional
# [3] = test system: Plasmodium falciparum; assay: Antimalarial activity against chloroquine-resistant Plasmodium falciparum W2 by LDH assay; format: functional, organism-based
# Outline: (§1)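 Antiplasmodial activity was measured in vitro against P. falciparum blood-stage cultures. Read-out was parasite lactate dehydrogenase (LDH) activity, with IC50 values expressed in µg/mL. The same protocol was used for the D6 and W2 strains.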
# [4] = Hematotoxicity against RBC assessed as formation of methemoglobin at 20 ug/ml relative to control; format: cell-based; conditions: erythrocyte
# Outline: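 Metabolism-linked methemoglobin toxicity in vitro. Percent MetHb formation was determined at 20 µg/mL of compound relative to vehicle control.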
# [5] = test system: Candida albicans; assay: Antifungal activity against Candida albicans ATCC 90028 at 20 ug/ml; format: functional, organism-based
# [6] = test system: Cryptococcus neoformans; assay: Antifungal activity against Cryptococcus neoformans ATCC 90113; format: functional, organism-based
# [7] = test system: Plasmodium falciparum; assay: Antimalarial activity against chloroquine-sensitive Plasmodium falciparum D6 by LDH assay; format: functional, organism-based; outline: as §1
# [8] = test system: Leishmania donovani; assay: Antileishmanial activity against promastigotes of Leishmania donovani by alamar blue assay; format: functional, organism-based
# [9] = test system: Staphylococcus aureus; assay: Antibacterial activity against methicillin-resistant Staphylococcus aureus ATCC 43300 by CLSI method; format: functional, organism-based
# Outline: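 Broth dilution method (NCCLS M7-A5). […] MIC is the lowest concentration allowing no detectable growth. MBC is the lowest concentration killing the organism. Highest test concentration was 20 µg/mL.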
# [10] = test system: Mycobacterium intracellulare; assay: Antibacterial activity against Mycobacterium intracellular ATCC 23068 at 20 ug/ml by CLSI method; format: functional, organism-based
# [11] = test system: Mycobacterium intracellulare; assay: Antibacterial activity against Mycobacterium intracellular ATCC 23068 by CLSI method; format: functional, organism-based
# [12] = Plasmodium falciparum, W2, read-out: IC50
# [13] = Plasmodium falciparum, D6, read-out: IC50
# [14] = Leishmania donovani, read-out: IC50
SMILES,Activity [1],IC50 [2] [µM],"IC50 [3, 12] [µg/mL]",Methemoglobin formation [4] [%],"IC50 [7, 13] [µg/mL]",IC90 ([8]; Leishmania donovani) [µg/mL],"IC50 [8, 14] [µg/mL]",other results
"COc1cc(NC(C)CCCNC(=O)NC(CCCN)C(=O)NCCCC(C)Nc2cc(OC)cc3cccnc23)c2ncccc2c1.Cl (single isomer, unassigned; 37)",Non-toxic,88,2,7.9,2.8,40,14,IC50 [5]: Not Active; IC50 [6]: 15 µg/mL; MFC [6]: 20 µg/mL; MIC [6]: 20 µg/mL
C[C@@H]1[C@H](O)[C@@H](C)/C=C/C=C/C=C/C=C/C=C/C=C/C=C/[C@H](O[C@@H]2O[C@H](C)[C@@H](O)[C@H](N)[C@@H]2O)C[C@@H]2O[C@](O)(C[C@@H](O)C[C@@H](O)[C@H](O)CC[C@@H](O)C[C@@H](O)CC(=O)O[C@H]1C)C[C@H](O)[C@H]2C(=O)O [AMPHOTERICIN B],–,–,–,–,–,0.35,–,–
COc1cc(NC(C)CCCNC(=O)c2cccc(C(=O)NCCCC(C)Nc3cc(OC)cc4cccnc34)n2)c2ncccc2c1.Cl (centres undefined),Non-toxic,123,2.3,5.7,–,–,6.5,IC90 [8]: inactive
COc1cc(NC(C)CCCNC(=O)c2ccncc2C(=O)NCCCC(C)Nc2cc(OC)cc3ccc(C(C)(C)C)nc23)c2nc(C(C)(C)C)ccc2c1.Cl (centres undefined),Non-toxic,70,0.87,1.2,1.5,31,16,IC50 [9]: 15 µg/mL; MBC [9]: 20 µg/mL; MIC [9]: 20 µg/mL; IC50 [10]: Not Active; MBC [10]: inactive; MIC [10]: inactive
COc1cc(NC(C)CCCNC(=O)N[C@@H](CCCCN)C(=O)NCCCC(C)Nc2cc(OC)cc3ccc(C(C)(C)C)nc23)c2nc(C(C)(C)C)ccc2c1.Cl (some centres undefined),Non-toxic,> 1000,–,1.1,–,38,19,IC50 [3]: Not Active; IC50 [9]: 8 µg/mL; MBC [9]: 20 µg/mL; MIC [9]: 20 µg/mL; IC50 [10]: Not Active; MBC [10]: inactive; MIC [10]: inactive; IC50 [7]: Not Active
COc1cc(NC(C)CCCNC(=O)c2cncc(C(=O)NCCCC(C)Nc3cc(OC)cc4ccc(C(C)(C)C)nc34)c2)c2nc(C(C)(C)C)ccc2c1.Cl (centres undefined),Non-toxic,120,–,0.55,–,–,19,IC90 [8]: inactive
COc1cc(NC(C)CCCN)c2nc(C(C)(C)C)ccc2c1 (centres undefined),–,2.9,–,–,–,–,–,–
COc1cc(NC(C)CCCNC(=O)C(=O)NCCCC(C)Nc2cc(OC)cc3cccnc23)c2ncccc2c1.Cl.Cl (centres undefined),Non-toxic,> 1000,–,6.45,–,> 40,15,IC50 [3]: Not Active; IC50 [7]: Not Active
C[C@@H]1CC[C@H]2[C@@H](C)C(=O)O[C@@H]3O[C@@]4(C)CC[C@@H]1[C@]32OO4 [ARTEMISININ],–,–,–,–,0.015,–,–,–
COc1cc(NC(C)CCCNC(=O)c2cccc(C(=O)NCCCC(C)Nc3cc(OC)cc4ccc(C(C)(C)C)nc34)n2)c2nc(C(C)(C)C)ccc2c1.Cl (centres undefined),Non-toxic,> 1000,4.5,0.25,–,–,–,IC50 [7]: Not Active; IC50 [8]: Not Active; IC90 [8]: inactive
COc1cc(NC(C)CCCNC(=O)NC(=O)NCCCC(C)Nc2cc(OC)cc3ccc(C(C)(C)C)nc23)c2nc(C(C)(C)C)ccc2c1.Cl.Cl (centres undefined),Non-toxic,> 1000,–,8.8,–,> 40,25,IC50 [3]: Not Active; IC50 [7]: Not Active
"COc1cc(NC(C)CCCNC(=O)NC(CCCN)C(=O)NCCCC(C)Nc2cc(OC)cc3cccnc23)c2ncccc2c1.Cl (single isomer, unassigned; 40)",Non-toxic,154,2.8,6.1,4.2,39,18,IC50 [5]: Not Active; IC50 [6]: 7 µg/mL; IC50 [9]: 10 µg/mL; MIC [9]: 20 µg/mL; IC50 [10]: Not Active
"COc1cc(NC(C)CCCNC(=O)NC(CCCNC(=N)N)C(=O)NCCCC(C)Nc2cc(OC)cc3cccnc23)c2ncccc2c1.Cl (single isomer, unassigned; 36)",Non-toxic,90,–,3.1,–,7.2,–,IC50 [5]: Not Active; IC50 [6]: 6.5 µg/mL; MFC [6]: 10 µg/mL; MIC [6]: 10 µg/mL; IC50 [9]: 15 µg/mL; MIC [9]: 20 µg/mL; IC50 [11]: 15 µg/mL; MBC [11]: 20 µg/mL; MIC [11]: 20 µg/mL
COc1cc(NC(C)CCCNC(=O)c2cncc(C(=O)NCCCC(C)Nc3cc(OC)cc4cccnc34)c2)c2ncccc2c1.Cl (centres undefined),Non-toxic,110,3,5.5,3.3,–,18,IC90 [8]: inactive
"COc1cc(NC(C)CCCNC(=O)NC(CCCNC(=N)N)C(=O)NCCCC(C)Nc2cc(OC)cc3cccnc23)c2ncccc2c1.Cl (single isomer, unassigned; 39)",Non-toxic,88,1.5,5.5,2.4,36,19,IC50 [5]: Not Active; IC50 [6]: 15 µg/mL; MFC [6]: 20 µg/mL; MIC [6]: 20 µg/mL; IC50 [9]: 15 µg/mL; MBC [9]: 20 µg/mL; IC50 [10]: Not Active
COc1cc(NC(C)CCCNC(=S)NCCCC(C)Nc2cc(OC)cc3ccc(C(C)(C)C)nc23)c2nc(C(C)(C)C)ccc2c1.Cl.Cl (centres undefined),Non-toxic,> 1000,2.3,0.75,3,31,9,–
COc1cc(NC(C)CCCNSC(=O)NCCCC(C)Nc2cc(OC)cc3cccnc23)c2ncccc2c1.Cl.Cl (centres undefined),Non-toxic,153,4.76,10.9,–,38,20,IC50 [7]: Not Active
COc1cc(NC(C)CCCNC(=O)c2ccncc2C(=O)NCCCC(C)Nc2cc(OC)cc3cccnc23)c2ncccc2c1.Cl (centres undefined),Non-toxic,108,1.7,3.55,3,–,–,IC50 [8]: Not Active; IC90 [8]: inactive
"COc1cc(NC(C)CCCNC(=O)NC(CCCCN)C(=O)NCCCC(C)Nc2cc(OC)cc3cccnc23)c2ncccc2c1.Cl (single isomer, unassigned)",Non-toxic,80,2.7,3.75,2.7,> 40,18,–
N=C(N)c1ccc(OCCCCCOc2ccc(C(=N)N)cc2)cc1 [PENTAMIDINE],–,–,–,–,–,3.8,–,–
COc1cc(NC(C)CCCNCC(=O)NCCCC(C)Nc2cc(OC)cc3cccnc23)c2ncccc2c1.Cl.Cl (centres undefined),Non-toxic,> 1000,–,20.3,–,–,20,IC50 [3]: Not Active; IC50 [7]: Not Active; IC90 [8]: inactive
